Experimental data reported in ChEMBL document CHEMBL2331542, “Synthesis and in vitro antibacterial activity of quinolone/naphthyridone derivatives containing 3-alkoxyimino-4-(methyl)aminopiperidine scaffolds” (2013).
Converted amounts (≈) assume the structure as drawn.

system: Staphylococcus aureus; assay: Antibacterial activity against methicillin-sensitive Staphylococcus aureus isolate 12-6; assay type: functional
How it was run: (§1)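 MIC determined in vitro by a standard technique and defined as the lowest compound concentration giving complete inhibition of bacterial growth. The Gram-positive and Gram-negative panels were tested alongside gemifloxacin, levofloxacin and ciprofloxacin reference drugs.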

**Q.** `CNC1CCN(c2ccc3c(=O)c(C(=O)O)cn(C4CC4)c3n2)C/C1=N\OC` (stereo unspecified) was tested. Which MIC did it give?
**A.** 2 µg/mL (≈ 5.19 µM)

system: Escherichia coli; assay: Antibacterial activity against Escherichia coli isolate 12-1; assay type: functional; how it was run: as §1

**Q.** `CNC1CCN(c2ccc3c(=O)c(C(=O)O)cn(C4CC4)c3n2)C/C1=N\OC` (stereo unspecified) was tested. Which MIC did it give?
**A.** 64 µg/mL (≈ 166 µM)

system: Streptococcus pneumoniae; assay: Antibacterial activity against Streptococcus pneumoniae isolate 12-5; assay type: functional; how it was run: as §1

**Q.** `CNC1CCN(c2ccc3c(=O)c(C(=O)O)cn(C4CC4)c3n2)C/C1=N\OC` (stereo unspecified) was tested. Which MIC did it give?
**A.** 4 µg/mL (≈ 10.4 µM)

system: Escherichia coli; assay: Antibacterial activity against Escherichia coli isolate 12-4; assay type: functional; how it was run: as §1

**Q.** How did the MIC turn out when `CNC1CCN(c2ccc3c(=O)c(C(=O)O)cn(C4CC4)c3n2)C/C1=N\OC` (stereo unspecified) was run?
**A.** > 128 µg/mL

system: Klebsiella pneumoniae; assay: Antibacterial activity against extended-spectrum beta-lactamase-producing Klebsiella pneumoniae isolate 12-2; assay type: functional; how it was run: as §1

**Q.** For `CNC1CCN(c2ccc3c(=O)c(C(=O)O)cn(C4CC4)c3n2)C/C1=N\OC` (stereo unspecified), which MIC is on record?
**A.** > 128 µg/mL

system: Staphylococcus epidermidis; assay: Antibacterial activity against methicillin-sensitive Staphylococcus epidermidis isolate 12-2; assay type: functional; how it was run: as §1

**Q.** How did the MIC turn out when `CNC1CCN(c2ccc3c(=O)c(C(=O)O)cn(C4CC4)c3n2)C/C1=N\OC` (stereo unspecified) was run?
**A.** 16 µg/mL (≈ 41.5 µM)

system: Staphylococcus aureus; assay: Antibacterial activity against methicillin-resistant Staphylococcus aureus isolate 12-3; assay type: functional
How it was run: (§2)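 MIC determined in vitro by standard techniques, defined as the lowest compound concentration giving complete inhibition of bacterial growth. Gemifloxacin, levofloxacin and ciprofloxacin were tested alongside as reference drugs.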

**Q.** Which MIC does the source give for `CNC1CCN(c2ccc3c(=O)c(C(=O)O)cn(C4CC4)c3n2)C/C1=N\OC` (stereo unspecified) here?
**A.** 4 µg/mL (≈ 10.4 µM)

system: Staphylococcus aureus; assay: Antibacterial activity against methicillin-sensitive Staphylococcus aureus isolate 12-7; assay type: functional; how it was run: as §1

**Q.** Which MIC does the source give for `CNC1CCN(c2ccc3c(=O)c(C(=O)O)cn(C4CC4)c3n2)C/C1=N\OC` (stereo unspecified) here?
**A.** 4 µg/mL (≈ 10.4 µM)

system: Klebsiella pneumoniae; assay: Antibacterial activity against extended-spectrum beta-lactamase-producing Klebsiella pneumoniae isolate 12-4; assay type: functional; how it was run: as §1

**Q.** `CNC1CCN(c2ccc3c(=O)c(C(=O)O)cn(C4CC4)c3n2)C/C1=N\OC` (stereo unspecified) was tested. Which MIC did it give?
**A.** 2 µg/mL (≈ 5.19 µM)

system: Streptococcus pneumoniae; assay: Antibacterial activity against Streptococcus pneumoniae isolate 12-2; assay type: functional; how it was run: as §1

**Q.** With `CNC1CCN(c2ccc3c(=O)c(C(=O)O)cn(C4CC4)c3n2)C/C1=N\OC` (stereo unspecified) as the compound, how does the MIC read?
**A.** 4 µg/mL (≈ 10.4 µM)

system: Staphylococcus aureus; assay: Antibacterial activity against methicillin-resistant Staphylococcus aureus isolate 12-15; assay type: functional; how it was run: as §2

**Q.** `CNC1CCN(c2ccc3c(=O)c(C(=O)O)cn(C4CC4)c3n2)C/C1=N\OC` (stereo unspecified) was tested. Which MIC did it give?
**A.** 4 µg/mL (≈ 10.4 µM)

system: Staphylococcus epidermidis; assay: Antibacterial activity against methicillin-sensitive Staphylococcus epidermidis isolate 12-3; assay type: functional; how it was run: as §1

**Q.** Which MIC does the source give for `CNC1CCN(c2ccc3c(=O)c(C(=O)O)cn(C4CC4)c3n2)C/C1=N\OC` (stereo unspecified) here?
**A.** 8 µg/mL (≈ 20.8 µM)

system: Staphylococcus aureus; assay: Antibacterial activity against methicillin-resistant Staphylococcus aureus isolate 12-13; assay type: functional; how it was run: as §2

**Q.** How did the MIC turn out when `CNC1CCN(c2ccc3c(=O)c(C(=O)O)cn(C4CC4)c3n2)C/C1=N\OC` (stereo unspecified) was run?
**A.** 4 µg/mL (≈ 10.4 µM)

system: Klebsiella pneumoniae; assay: Antibacterial activity against extended-spectrum beta-lactamase-producing Klebsiella pneumoniae isolate 12-1; assay type: functional; how it was run: as §1

**Q.** `CNC1CCN(c2ccc3c(=O)c(C(=O)O)cn(C4CC4)c3n2)C/C1=N\OC` (stereo unspecified) was tested. Which MIC did it give?
**A.** 128 µg/mL (≈ 332 µM)

system: Staphylococcus epidermidis; assay: Antibacterial activity against methicillin-sensitive Staphylococcus epidermidis isolate 12-1; assay type: functional; how it was run: as §1

**Q.** How did the MIC turn out when `CNC1CCN(c2ccc3c(=O)c(C(=O)O)cn(C4CC4)c3n2)C/C1=N\OC` (stereo unspecified) was run?
**A.** 8 µg/mL (≈ 20.8 µM)

system: Staphylococcus aureus; assay: Antibacterial activity against methicillin-sensitive Staphylococcus aureus isolate 12-10; assay type: functional; how it was run: as §1

**Q.** How did the MIC turn out when `CNC1CCN(c2ccc3c(=O)c(C(=O)O)cn(C4CC4)c3n2)C/C1=N\OC` (stereo unspecified) was run?
**A.** 2 µg/mL (≈ 5.19 µM)

system: Escherichia coli; assay: Antibacterial activity against extended-spectrum beta-lactamase-producing Escherichia coli isolate 12-1; assay type: functional; how it was run: as §1

**Q.** With `CNC1CCN(c2ccc3c(=O)c(C(=O)O)cn(C4CC4)c3n2)C/C1=N\OC` (stereo unspecified) as the compound, how does the MIC read?
**A.** > 128 µg/mL

system: Escherichia coli; assay: Antibacterial activity against Escherichia coli ATCC 25922; assay type: functional; how it was run: as §1

**Q.** Which MIC does the source give for `CNC1CCN(c2ccc3c(=O)c(C(=O)O)cn(C4CC4)c3n2)C/C1=N\OC` (stereo unspecified) here?
**A.** 0.5 µg/mL (≈ 1.3 µM)

system: Staphylococcus epidermidis; assay: Antibacterial activity against methicillin-resistant Staphylococcus epidermidis isolate 12-33; assay type: functional; how it was run: as §2

**Q.** With `CNC1CCN(c2ccc3c(=O)c(C(=O)O)cn(C4CC4)c3n2)C/C1=N\OC` (stereo unspecified) as the compound, how does the MIC read?
**A.** 4 µg/mL (≈ 10.4 µM)

system: Escherichia coli; assay: Antibacterial activity against extended-spectrum beta-lactamase-producing Escherichia coli isolate 12-2; assay type: functional; how it was run: as §1

**Q.** For `CNC1CCN(c2ccc3c(=O)c(C(=O)O)cn(C4CC4)c3n2)C/C1=N\OC` (stereo unspecified), which MIC is on record?
**A.** 128 µg/mL (≈ 332 µM)

system: Escherichia coli; assay: Antibacterial activity against extended-spectrum beta-lactamase-producing Escherichia coli isolate 12-4; assay type: functional; how it was run: as §1

**Q.** How did the MIC turn out when `CNC1CCN(c2ccc3c(=O)c(C(=O)O)cn(C4CC4)c3n2)C/C1=N\OC` (stereo unspecified) was run?
**A.** 64 µg/mL (≈ 166 µM)

system: Pseudomonas aeruginosa; assay: Antibacterial activity against Pseudomonas aeruginosa isolate 12-2; assay type: functional; how it was run: as §1

**Q.** `CNC1CCN(c2ccc3c(=O)c(C(=O)O)cn(C4CC4)c3n2)C/C1=N\OC` (stereo unspecified) was tested. Which MIC did it give?
**A.** 8 µg/mL (≈ 20.8 µM)

system: Klebsiella pneumoniae; assay: Antibacterial activity against Klebsiella pneumoniae isolate 12-1; assay type: functional; how it was run: as §1

**Q.** For `CNC1CCN(c2ccc3c(=O)c(C(=O)O)cn(C4CC4)c3n2)C/C1=N\OC` (stereo unspecified), which MIC is on record?
**A.** 2 µg/mL (≈ 5.19 µM)

system: Klebsiella pneumoniae; assay: Antibacterial activity against Klebsiella pneumoniae isolate 12-2; assay type: functional; how it was run: as §1

**Q.** With `CNC1CCN(c2ccc3c(=O)c(C(=O)O)cn(C4CC4)c3n2)C/C1=N\OC` (stereo unspecified) as the compound, how does the MIC read?
**A.** 2 µg/mL (≈ 5.19 µM)

system: Klebsiella pneumoniae; assay: Antibacterial activity against Klebsiella pneumoniae isolate 12-4; assay type: functional; how it was run: as §1

**Q.** For `CNC1CCN(c2ccc3c(=O)c(C(=O)O)cn(C4CC4)c3n2)C/C1=N\OC` (stereo unspecified), which MIC is on record?
**A.** 2 µg/mL (≈ 5.19 µM)

system: Staphylococcus epidermidis; assay: Antibacterial activity against methicillin-resistant Staphylococcus epidermidis isolate 12-35; assay type: functional; how it was run: as §2

**Q.** How did the MIC turn out when `CNC1CCN(c2ccc3c(=O)c(C(=O)O)cn(C4CC4)c3n2)C/C1=N\OC` (stereo unspecified) was run?
**A.** 2 µg/mL (≈ 5.19 µM)

system: Pseudomonas aeruginosa; assay: Antibacterial activity against Pseudomonas aeruginosa isolate 12-1; assay type: functional; how it was run: as §1

**Q.** `CNC1CCN(c2ccc3c(=O)c(C(=O)O)cn(C4CC4)c3n2)C/C1=N\OC` (stereo unspecified) was tested. Which MIC did it give?
**A.** 16 µg/mL (≈ 41.5 µM)

system: Staphylococcus epidermidis; assay: Antibacterial activity against methicillin-resistant Staphylococcus epidermidis isolate 12-5; assay type: functional; how it was run: as §2

**Q.** How did the MIC turn out when `CNC1CCN(c2ccc3c(=O)c(C(=O)O)cn(C4CC4)c3n2)C/C1=N\OC` (stereo unspecified) was run?
**A.** 2 µg/mL (≈ 5.19 µM)

system: Escherichia coli; assay: Antibacterial activity against Escherichia coli isolate 12-5; assay type: functional; how it was run: as §1

**Q.** `CNC1CCN(c2ccc3c(=O)c(C(=O)O)cn(C4CC4)c3n2)C/C1=N\OC` (stereo unspecified) was tested. Which MIC did it give?
**A.** > 128 µg/mL

system: Pseudomonas aeruginosa; assay: Antibacterial activity against Pseudomonas aeruginosa ATCC 27853; assay type: functional; how it was run: as §1

**Q.** Which MIC does the source give for `CNC1CCN(c2ccc3c(=O)c(C(=O)O)cn(C4CC4)c3n2)C/C1=N\OC` (stereo unspecified) here?
**A.** 8 µg/mL (≈ 20.8 µM)

system: Staphylococcus aureus; assay: Antibacterial activity against Staphylococcus aureus […]; assay type: functional; how it was run: as §1

**Q.** For `CNC1CCN(c2ccc3c(=O)c(C(=O)O)cn(C4CC4)c3n2)C/C1=N\OC` (stereo unspecified), which MIC is on record?
**A.** 0.5 µg/mL (≈ 1.3 µM)
